pEC50, pIC50: −log10 of the molar value. In brackets after ≈: the same amount, converted by molar mass.
Legend:
[1] = target: T1, Androgen receptor (Homo sapiens, UniProt P10275, T878A); assay: Agonist activity at human androgen receptor T877A mutant expressed in COS7 cells assessed as luciferase activity after 24 hrs by reporter gene assay; format: functional, cell-based, COS-7
[2] = test system: Mus musculus; assay: Antiandrogenic activity in ICR mouse assessed as reduction of ventral prostate weight at 7.5 mg/kg, po bid administered for 7 days relative to control; format: functional, Prostate gland; design: scale not given: the % may be the effect or the level left
In short: (§1)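 8-week-old male ICR mice, intact, dosed orally for seven days; n = 8 per group. Ventral prostate weighed the day after the last dose. Reduction = decrease in test group ÷ decrease in castrated group × 100. Controls are vehicle-treated mice. Significance by Williams test or unpaired Student's test versus control.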

[3] = test system: Mus musculus; assay: Toxicity in BALB/c mouse assessed as body weight at 25 mg/kg, po bid administered for 29 days measured on day 28 (reference value: 17.6 +/- 0.4g); format: organism-based; design: dose 25 mg/kg, route oral; details: in vivo, 696 h
[4] = target: T2, Androgen receptor (Homo sapiens, UniProt P10275, W742C); assay: Agonist activity at human androgen receptor W741C mutant expressed in COS7 cells assessed as luciferase activity after 24 hrs by reporter gene assay; format: functional, cell-based, COS-7
[5] = Antitumor activity against human JDCaP cells expressing wild type AR xenografted in testosterone propionate-challenged castrated BALB/c nude mouse assessed as decrease in tumor volume at 3.125 mg/kg, po bid administered for 29 days measured on day 28 relative to control; format: functional
In short: (§2)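 Nude mice carrying JDCaP tumours, n = 7 per group, castrated and given s.c. testosterone propionate 0.2 mg/kg once daily for 29 days. Oral twice-daily dosing in 0.5% methylcellulose over the same period; controls get vehicle plus TP. Tumour volume measured weekly. T/C = increase in tumour volume versus control × 100.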

[6] = Antitumor activity against human JDCaP cells expressing wild type AR xenografted in testosterone propionate-challenged castrated BALB/c nude mouse assessed as decrease in tumor volume at 6.25 mg/kg, po bid administered for 29 days measured on day 28 relative to control; format: functional; in short: as §2
[7] = target: T2, Androgen receptor; assay: Antagonist activity at human androgen receptor W741C mutant expressed in COS7 cells assessed as inhibition of DHT-induced luciferase activity after 24 hrs by reporter gene assay; format: functional, cell-based, COS-7
[8] = test system: Mus musculus; assay: Antiandrogenic activity in ICR mouse assessed as ventral prostate weight at 2.5 mg/kg, po bid administered for 7 days (reference value: 14.6 +/- […]); format: functional, Prostate gland; in short: as §1
[9] = Solubility in aqueous buffer solution at pH 6.8; format: physicochemical
In short: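 DMSO stock added to aqueous buffer at pH 6.8 and incubated. Precipitate removed by filtration; filtrate concentration measured by HPLC.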

[10] = test system: Mus musculus; assay: Antiandrogenic activity in ICR mouse assessed as reduction of ventral prostate weight at 2.5 mg/kg, po bid administered for 7 days relative to control; format: functional, Prostate gland; design: scale not given: the % may be the effect or the level left; in short: as §1
[11] = Antitumor activity against human JDCaP cells expressing wild type AR xenografted in testosterone propionate-challenged castrated BALB/c nude mouse assessed as decrease in tumor volume at 3.125 mg/kg, po bid administered for 29 days measured on day 28 (reference value: 681.8 +/- 75 mm3); format: functional; in short: as §2
[12] = test system: Mus musculus; assay: Antiandrogenic activity in ICR mouse assessed as ventral prostate weight at 25 mg/kg, po bid administered for 7 days (reference value: 14.6 +/- […]); format: functional, Prostate gland; in short: as §1
[13] = test system: Mus musculus; assay: Antiandrogenic activity in ICR mouse assessed as reduction of ventral prostate weight at 25 mg/kg, po bid administered for 7 days relative to control; format: functional, Prostate gland; design: scale not given: the % may be the effect or the level left; in short: as §1
[14] = Antitumor activity against human JDCaP cells expressing wild type AR xenografted in testosterone propionate-challenged castrated BALB/c nude mouse assessed as decrease in tumor volume at 6.25 mg/kg, po bid administered for 29 days measured on day 28 (reference value: 681.8 +/- 75 mm3); format: functional; in short: as §2
[15] = test system: Mus musculus; assay: Antiandrogenic activity in ICR mouse assessed as ventral prostate weight at 7.5 mg/kg, po bid administered for 7 days (reference value: 14.6 +/- […]); format: functional, Prostate gland; in short: as §1
[16] = Mean residence time in mouse at 5 mg/kg, po; format: ADME, organism-based; design: dose 5 mg/kg, route oral; details: in vivo
In short: (§3)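 Mice given a single oral 5 mg/kg dose; n = 3. AUC, bioavailability (F) and mean residence time derived from plasma exposure.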

[17] = target: T1, Androgen receptor; assay: Antagonist activity at human androgen receptor T877A mutant expressed in COS7 cells assessed as inhibition of DHT-induced luciferase activity after 24 hrs by reporter gene assay; format: functional, cell-based, COS-7
[18] = Antitumor activity against human LNCaP-FGC cells expressing androgen receptor W741C/[…] mutant xenografted in castrated BALB/c nude mouse assessed as effect on tumor volume at 25 mg/kg, po bid administered for 29 days measured on day 28 relative to control; format: functional, LNCaP-Clone-FGC
[19] = AUC in mouse at 5 mg/kg, po; format: ADME, organism-based; design: dose 5 mg/kg, route oral; details: plasma; in short: as §3
[20] = target: T3, Androgen receptor (Homo sapiens, UniProt P10275); assay: Agonist activity at human androgen receptor expressed in COS7 cells assessed as luciferase activity after 24 hrs by reporter gene assay; format: functional, cell-based, COS-7
T3 sequence (P10275 whole entry): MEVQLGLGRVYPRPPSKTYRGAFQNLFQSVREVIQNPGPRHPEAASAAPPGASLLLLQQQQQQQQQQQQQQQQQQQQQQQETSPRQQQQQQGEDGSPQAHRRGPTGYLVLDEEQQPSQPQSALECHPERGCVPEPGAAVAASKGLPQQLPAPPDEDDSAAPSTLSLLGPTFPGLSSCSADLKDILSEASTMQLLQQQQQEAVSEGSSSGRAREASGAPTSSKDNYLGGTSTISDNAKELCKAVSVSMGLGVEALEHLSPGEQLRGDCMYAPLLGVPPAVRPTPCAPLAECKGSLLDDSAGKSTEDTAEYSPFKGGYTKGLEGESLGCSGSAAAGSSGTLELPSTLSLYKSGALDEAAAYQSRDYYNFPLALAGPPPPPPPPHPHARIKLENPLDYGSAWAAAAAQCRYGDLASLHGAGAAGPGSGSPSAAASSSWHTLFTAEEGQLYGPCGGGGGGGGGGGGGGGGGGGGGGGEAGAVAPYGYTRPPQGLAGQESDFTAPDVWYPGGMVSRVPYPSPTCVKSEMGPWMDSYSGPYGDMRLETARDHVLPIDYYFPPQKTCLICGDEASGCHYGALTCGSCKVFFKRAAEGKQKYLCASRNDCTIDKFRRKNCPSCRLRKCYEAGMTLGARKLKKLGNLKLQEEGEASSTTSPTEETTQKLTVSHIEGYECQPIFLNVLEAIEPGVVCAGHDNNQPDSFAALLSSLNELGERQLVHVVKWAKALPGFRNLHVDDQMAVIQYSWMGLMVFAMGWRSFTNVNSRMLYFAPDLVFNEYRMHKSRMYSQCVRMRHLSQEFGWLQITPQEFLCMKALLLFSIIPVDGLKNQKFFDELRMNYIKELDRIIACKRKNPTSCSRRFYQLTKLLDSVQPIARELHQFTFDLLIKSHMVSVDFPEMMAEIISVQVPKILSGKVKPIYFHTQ

[21] = (§4) Antitumor activity against human LNCaP-FGC cells expressing androgen receptor W741C/[…] mutant xenografted in castrated BALB/c nude mouse assessed as effect on tumor volume at 25 mg/kg, po bid administered for 29 days measured on day 28 (reference value: 402 +/- 47.7 mm3); format: functional, LNCaP-Clone-FGC
[22] = target: T1, Androgen receptor; assay: Displacement of [17-alpha-methyl-3H]-mibolerone from human androgen receptor T877A mutant expressed in HEK293 derived FreeStyle293F cells after 3 hrs; format: cell-based
[23] = Oral bioavailability in mouse at 5 mg/kg; format: ADME, organism-based; details: in vivo; in short: as §3
[24] = target: T3, Androgen receptor; assay: Antagonist activity at human androgen receptor expressed in COS7 cells assessed as inhibition of DHT-induced luciferase activity after 24 hrs by reporter gene assay; format: functional, cell-based, COS-7
[25] = target: T3, Androgen receptor; assay: Displacement of [17-alpha-methyl-3H]-mibolerone from human androgen receptor expressed in HEK293 derived FreeStyle293F cells after 3 hrs; format: cell-based
[26] = as §4, with “decrease in prostate specific antigen level in plasma” for “effect on tumor volume”, “35.8” for “402”, “10.7 ng/mL)” for “47.7 mm3)”; format: functional, LNCaP-Clone-FGC
[27] = Antitumor activity against human JDCaP cells expressing wild type AR xenografted in testosterone propionate-challenged castrated BALB/c nude mouse assessed as decrease in tumor volume at 20 mg/kg, po qd administered for 29 days measured on day 28 relative to control; format: functional
In short: (§5)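 JDCaP tumours in nude mice (n=7) castrated the day after grouping. Testosterone propionate 0.2 mg/kg sc once daily for 29 days. Oral drug or 0.5% methylcellulose vehicle for the same period. Tumour volume measured weekly. T/C = volume increase vs testosterone-treated vehicle control × 100.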

[28] = test system: Mus musculus; assay: Antiandrogenic activity in ICR mouse assessed as reduction of ventral prostate weight at 100 mg/kg, po qd administered for 7 days relative to control; format: functional, Prostate gland; design: scale not given: the % may be the effect or the level left
In short: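 Male ICR mice, 8 weeks old, n=8, dosed orally for seven days with vehicle and castrated groups. Prostate weighed the day after the last dose. % reduction = treated-group weight decrease ÷ castrated-group decrease × 100.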

[29] = (§6) Antitumor activity against human LNCaP-FGC cells expressing androgen receptor W741C/[…] mutant xenografted in castrated BALB/c nude mouse assessed as effect on tumor volume at 20 mg/kg, po qd administered for 29 days measured on day 28 relative to control; format: functional, LNCaP-Clone-FGC
In short: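 LNCaP-cxD2 flank xenografts in BALB/c nude mice, grouped at ~200 mm3 (n=7) and castrated next day. Oral dosing for 29 days, vehicle 0.5% methylcellulose. Weekly caliper volumes. T/C = tumour volume increase vs castration (vehicle) group × 100.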

[30] = test system: Mus musculus; assay: Toxicity in BALB/c mouse assessed as body weight at 20 mg/kg, po qd administered for 29 days measured on day 28 (reference value: 17.6 +/- 0.4g); format: organism-based; design: dose 20 mg/kg, route oral; details: in vivo, 696 h
[31] = as §6, with “decrease in prostate specific antigen level in plasma” for “effect on tumor volume”, “(reference value: 35.8 +/- 10.7 ng/mL)” for “relative to control”; format: functional, LNCaP-Clone-FGC
In short: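 LNCaP-cxD2 flank xenografts in castrated BALB/c nude mice (n=7), grouped at ~200 mm3. Oral dosing for 29 days from castration, vehicle 0.5% methylcellulose. Blood taken at study end for plasma PSA.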

[32] = Antitumor activity against human LNCaP-FGC cells expressing androgen receptor W741C/[…] mutant xenografted in castrated BALB/c nude mouse assessed as effect on tumor volume at 20 mg/kg, po qd administered for 29 days measured on day 28 (reference value: 402 +/- 47.7 mm3); format: functional, LNCaP-Clone-FGC
[33] = Antitumor activity against human JDCaP cells expressing wild type AR xenografted in testosterone propionate-challenged castrated BALB/c nude mouse assessed as decrease in tumor volume at 20 mg/kg, po bid administered for 29 days measured on day 28 (reference value: 1736.6 +/- 486.2 mm3); format: functional; in short: as §5

T1 sequence (P10275 whole entry T878A): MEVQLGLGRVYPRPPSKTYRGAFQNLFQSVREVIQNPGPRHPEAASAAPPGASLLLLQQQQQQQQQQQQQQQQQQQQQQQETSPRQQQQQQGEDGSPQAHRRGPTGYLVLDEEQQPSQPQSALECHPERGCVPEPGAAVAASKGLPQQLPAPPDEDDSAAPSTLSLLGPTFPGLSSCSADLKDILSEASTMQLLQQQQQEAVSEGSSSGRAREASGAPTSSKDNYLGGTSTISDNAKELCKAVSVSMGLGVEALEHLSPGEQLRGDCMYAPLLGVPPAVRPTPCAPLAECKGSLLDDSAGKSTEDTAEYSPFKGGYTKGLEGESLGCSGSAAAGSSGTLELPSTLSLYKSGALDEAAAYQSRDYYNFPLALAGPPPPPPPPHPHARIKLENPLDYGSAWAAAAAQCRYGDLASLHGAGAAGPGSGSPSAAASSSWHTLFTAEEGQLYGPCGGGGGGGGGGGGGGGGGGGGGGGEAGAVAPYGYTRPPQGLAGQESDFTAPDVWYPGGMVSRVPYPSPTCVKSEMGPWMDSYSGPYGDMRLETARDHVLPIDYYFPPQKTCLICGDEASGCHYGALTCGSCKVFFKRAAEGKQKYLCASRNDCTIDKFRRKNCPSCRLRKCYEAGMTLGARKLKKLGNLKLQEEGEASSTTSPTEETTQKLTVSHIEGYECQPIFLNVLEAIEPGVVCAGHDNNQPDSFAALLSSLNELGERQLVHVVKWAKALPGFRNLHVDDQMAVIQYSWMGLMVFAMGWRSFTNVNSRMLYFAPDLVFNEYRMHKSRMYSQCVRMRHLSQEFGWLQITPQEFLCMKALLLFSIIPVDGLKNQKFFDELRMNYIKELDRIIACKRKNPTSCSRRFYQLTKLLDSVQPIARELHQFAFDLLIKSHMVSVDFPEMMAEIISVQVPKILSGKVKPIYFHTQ
T2 sequence (P10275 whole entry W742C): as the sequence (P10275 whole entry T878A) above, with W742C, A878T counted along it

Cc1c(C#N)c(-c2ccc(C#N)cc2)c(C)n1Cc1cnc(Cl)c(CO)c1
pEC50 [1]: < 5.00
Activity [2]: 31%
Activity [3]: 22.9 g
pEC50 [4]: < 5.00
T/C [5]: -44.7%
T/C [6]: -44.8%
pIC50 [7]: 6.55
Activity [8]: 13.4 mg
solubility [9]: 15 µg/mL (≈ 39.8 µM)
Activity [10]: 16%
Activity [11]: 88.4 mm3
Activity [12]: 8.9 mg
Activity [13]: 74%
Activity [14]: 94.8 mm3
Activity [15]: 12.2 mg
MRT [16]: 4.85 h
pIC50 [17]: 6.96
T/C [18]: 15.8%
AUC [19]: 19200 ng·h/mL
pEC50 [20]: < 5.00
Activity [21]: 269.3 mm3
pIC50 [22]: 7.00
bioavailability [23]: 104%
pIC50 [24]: 7.60
pIC50 [25]: 7.43
Activity [26]: 1 ng/mL

CC(O)(CS(=O)(=O)c1ccc(F)cc1)C(=O)Nc1ccc(C#N)c(C(F)(F)F)c1 (stereo not drawn) [BICALUTAMIDE]
T/C [27]: -70.2%
Activity [28]: 40%
T/C [29]: 137.9%
Activity [30]: 17.9 g
Activity [31]: 38.5 ng/mL
Activity [32]: 461.5 mm3
Activity [33]: 212.2 mm3
